Key:
[1] = Inhibition of alpha-glucosidase (unknown origin) using PNPG as substrate at 5 to 45 uM preincubated for 15 mins followed by substrate addition and measured after 10 mins by microplate reader analysis; details: Homo sapiens; dose 5-45 µM, time 25.0 min
In short: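 Compounds in DMSO/PBS dilution series were incubated with α-glucosidase (1.0 U/mL in PBS) for 15 min at 37 °C. 1 mM PNPG was added and incubated 10 min, then OD was read at 405 nm. Inhibition % was corrected with PBS-only and enzyme-free blanks. IC50 was calculated, with experiments run in triplicate.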

[2] = Cytotoxicity against human HEK-293T cells overexpressing ACE2 assessed as maximal non-toxic dose incubated for 4 hrs; format: toxicity, cell-based
L02 = assay: Cytotoxicity against human L02 cells assessed as reduction on cell viability at 3.125 to 100 uM by MTT assay; format: toxicity, cell-based; details: l02, 100 µM, dose 3.125-100 µM
[3] = Cytotoxicity against human L02 cells assessed as cell survival rate at 100 uM by MTT assay; format: toxicity, cell-based; details: read-out: Survival
[4] = target: Angiotensin-converting enzyme 2 (Homo sapiens, UniProt Q9BYF1); assay: Binding affinity to human ACE2 assessed as equilibrium dissociation constant by biolayer interferometry assay
Sequence of Angiotensin-converting enzyme 2 (Q9BYF1 whole entry): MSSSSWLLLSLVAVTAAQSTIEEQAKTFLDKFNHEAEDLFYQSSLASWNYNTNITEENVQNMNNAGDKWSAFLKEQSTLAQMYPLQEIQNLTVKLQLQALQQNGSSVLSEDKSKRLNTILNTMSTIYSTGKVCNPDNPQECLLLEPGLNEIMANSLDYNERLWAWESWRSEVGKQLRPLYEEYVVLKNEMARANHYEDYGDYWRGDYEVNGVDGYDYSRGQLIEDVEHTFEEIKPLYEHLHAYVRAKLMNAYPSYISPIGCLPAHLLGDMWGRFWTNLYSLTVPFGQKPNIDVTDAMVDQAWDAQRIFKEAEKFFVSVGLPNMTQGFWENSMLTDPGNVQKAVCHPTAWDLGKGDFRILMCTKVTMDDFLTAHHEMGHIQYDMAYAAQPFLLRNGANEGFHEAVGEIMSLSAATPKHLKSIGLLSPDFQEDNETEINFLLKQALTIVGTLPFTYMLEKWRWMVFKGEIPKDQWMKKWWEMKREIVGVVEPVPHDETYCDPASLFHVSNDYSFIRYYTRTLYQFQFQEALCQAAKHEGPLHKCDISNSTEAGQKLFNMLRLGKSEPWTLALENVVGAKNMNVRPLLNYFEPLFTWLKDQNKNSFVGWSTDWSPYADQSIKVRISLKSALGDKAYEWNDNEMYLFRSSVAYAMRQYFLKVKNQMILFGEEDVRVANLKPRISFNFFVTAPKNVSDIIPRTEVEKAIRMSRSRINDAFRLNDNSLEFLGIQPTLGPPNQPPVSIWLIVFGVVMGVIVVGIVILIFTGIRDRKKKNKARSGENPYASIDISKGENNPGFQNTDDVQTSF
In short: (§1)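 BLI on Ni-NTA biosensors loaded with His-tagged recombinant SARS-CoV-2 spike RBD or human ACE2. Compounds (10 mM DMSO stock) were diluted serially in PBS. Each cycle: PBS equilibration 10 min, baseline 120 s, association 120 s, dissociation in PBS 120 s, all at 30 °C. Curves were double-referenced to blank sensors and PBS, and KD came from a 1:1 binding fit.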

Spike glycoprotein = Spike glycoprotein (Severe acute respiratory syndrome coronavirus 2, UniProt P0DTC2); assay: Binding affinity to SARS-CoV-2 spike protein receptor-binding domain assessed as equilibrium dissociation constant by biolayer interferometry assay; in short: as §1

Structure (SMILES) | inhibition [1] [%] | MNTC at 4 h [2] [µM] | also measured
C=CCc1cc(CSc2nnc(-c3cccc(C)c3)o2)c(O)c(-c2ccc(O)c(CC=C)c2)c1 | 78.2 |  | 
C=CCc1cc(-c2cc(CC=C)c3oc(SCc4nnc(-c5ccccc5Cl)o4)nc3c2)c2oc(SCc3nnc(-c4ccccc4Cl)o3)nc2c1 | 19.4 | > 100 | 
C=CCc1cc(CSc2nnc(-c3ccccc3F)o2)c(O)c(-c2ccc(O)c(CC=C)c2)c1 |  | > 100 | 
C=CCc1cc(-c2cc(CC=C)c3oc(SCc4nnc(-c5ccccc5OC)o4)nc3c2)c2oc(SCc3nnc(-c4ccccc4OC)o3)nc2c1 | 25.2 | > 100 | 
C=CCc1cc(CSc2nnc(-c3cccnc3)o2)c(O)c(-c2ccc(O)c(CC=C)c2)c1 | 33.2 | > 100 | Activity (L02): Non-Toxic; viability at 100 µM [3]: 80%; Kd [4]: 16 µM; Kd (Spike glycoprotein): 7.29 µM
C=CCc1cc(CSc2nnc(-c3ccc([N+](=O)[O-])cc3)o2)c(O)c(-c2ccc(O)c(CC=C)c2)c1 | 79.5 |  | 
C=CCc1cc(CSc2nnc(-c3ccc(C)cc3)o2)c(O)c(-c2ccc(O)c(CC=C)c2)c1 | 6.7 |  | 
C=CCc1cc(-c2cc(CC=C)c3oc(SCc4nnc(-c5ccc(C)cc5)o4)nc3c2)c2oc(SCc3nnc(-c4ccc(C)cc4)o3)nc2c1 | 13.5 | > 100 | 
C=CCc1cc(-c2cc(CC=C)c3oc(SCc4nnc(-c5ccccc5F)o4)nc3c2)c2oc(SCc3nnc(-c4ccccc4F)o3)nc2c1 | 33.9 | > 100 | 
C=CCc1cc(-c2cc(CC=C)c3oc(SCc4nnc(-c5cccc(Cl)c5)o4)nc3c2)c2oc(SCc3nnc(-c4cccc(Cl)c4)o3)nc2c1 | 10.4 | > 100 | 
C=CCc1cc(-c2cc(CC=C)c3oc(SCc4nnc(-c5ccc(F)cc5)o4)nc3c2)c2oc(SCc3nnc(-c4ccc(F)cc4)o3)nc2c1 | 8.4 | > 100 | 
C=CCc1cc(CSc2nnc(-c3ccc(Cl)cc3)o2)c(O)c(-c2ccc(O)c(CC=C)c2)c1 | 7.1 |  | 
C=CCc1cc(CSc2nnc(-c3cccc(OC)c3)o2)c(O)c(-c2ccc(O)c(CC=C)c2)c1 | 81.8 |  | 
C=CCc1cc(-c2cc(CC=C)c3oc(SCc4nnc(-c5ccc(Cl)cc5)o4)nc3c2)c2oc(SCc3nnc(-c4ccc(Cl)cc4)o3)nc2c1 | 57.9 | > 100 | 
C=CCc1cc(CSc2nnc(-c3cccc(F)c3)o2)c(O)c(-c2ccc(O)c(CC=C)c2)c1 | 53.5 |  | 
C=CCc1cc(-c2cc(CC=C)c3oc(SCc4nnc(-c5cccc(Br)c5)o4)nc3c2)c2oc(SCc3nnc(-c4cccc(Br)c4)o3)nc2c1 | 12.4 | > 100 | 
C=CCc1cc(-c2cc(CC=C)c3oc(SCc4nnc(-c5cccc(C)c5)o4)nc3c2)c2oc(SCc3nnc(-c4cccc(C)c4)o3)nc2c1 | 95.2 | > 100 | Activity (L02): Non-Toxic; viability at 100 µM [3]: 80%
C=CCc1cc(-c2cc(CC=C)c3oc(SCc4nnc(-c5ccccc5)o4)nc3c2)c2oc(SCc3nnc(-c4ccccc4)o3)nc2c1 | 6.3 | > 100 | 
C=CCc1cc(CSc2nnc(-c3ccccc3)o2)c(O)c(-c2ccc(O)c(CC=C)c2)c1 | 69.8 | > 100 | Activity (L02): Non-Toxic; viability at 100 µM [3]: 80%; Kd [4]: 14 µM; Kd (Spike glycoprotein): 6.94 µM
C=CCc1cc(-c2cc(CC=C)c3oc(SCc4nnc(-c5ccccc5Br)o4)nc3c2)c2oc(SCc3nnc(-c4ccccc4Br)o3)nc2c1 | 91.5 | > 100 | 
C=CCc1cc(CSc2nnc(-c3ccccc3Cl)o2)c(O)c(-c2ccc(O)c(CC=C)c2)c1 | 64.5 | > 100 | 
C=CCc1cc(CSc2nnc(-c3ccccc3C)o2)c(O)c(-c2ccc(O)c(CC=C)c2)c1 | 64.5 | > 100 | 
C=CCc1cc(-c2cc(CC=C)c3oc(SCc4nnc(-c5ccc(Br)cc5)o4)nc3c2)c2oc(SCc3nnc(-c4ccc(Br)cc4)o3)nc2c1 | 22.4 | > 100 | 
C=CCc1cc(-c2cc(CC=C)c3oc(SCc4nnc(-c5ccc(OC)cc5)o4)nc3c2)c2oc(SCc3nnc(-c4ccc(OC)cc4)o3)nc2c1 | 9.9 | > 100 | 
C=CCc1cc(CSc2nnc(-c3ccc(Br)cc3)o2)c(O)c(-c2ccc(O)c(CC=C)c2)c1 | 3.7 |  | 
C=CCc1cc(-c2cc(CC=C)c3oc(SCc4nnc(-c5ccccc5C)o4)nc3c2)c2oc(SCc3nnc(-c4ccccc4C)o3)nc2c1 |  | > 100 | 
C=CCc1ccc(O)c(-c2ccc(O)c(CC=C)c2)c1 [HONOKIOL] | 17.1 | 50 | Kd (Spike glycoprotein): 25 µM
C=CCc1cc(-c2cc(CC=C)c3oc(SCc4nnc(-c5cccc(OC)c5)o4)nc3c2)c2oc(SCc3nnc(-c4cccc(OC)c4)o3)nc2c1 | 95.5 | > 100 | 
C=CCc1cc(-c2cc(CC=C)c3oc(SCc4nnc(-c5cccc(F)c5)o4)nc3c2)c2oc(SCc3nnc(-c4cccc(F)c4)o3)nc2c1 | 14.6 | > 100 | 

From ChEMBL document CHEMBL5126577, “Discovery of honokiol thioethers containing 1,3,4-oxadiazole moieties as potential α-glucosidase and SARS-CoV-2 entry inhibitors” (Bioorg Med Chem, 2022)
